Here are results for 7 compounds from article PMC4872822 (Journal of medicinal chemistry, 2015).

One series deals with T1, h-15-LOX-1 (Homo sapiens, UniProt P16050).
T1 sequence (P16050 1-662): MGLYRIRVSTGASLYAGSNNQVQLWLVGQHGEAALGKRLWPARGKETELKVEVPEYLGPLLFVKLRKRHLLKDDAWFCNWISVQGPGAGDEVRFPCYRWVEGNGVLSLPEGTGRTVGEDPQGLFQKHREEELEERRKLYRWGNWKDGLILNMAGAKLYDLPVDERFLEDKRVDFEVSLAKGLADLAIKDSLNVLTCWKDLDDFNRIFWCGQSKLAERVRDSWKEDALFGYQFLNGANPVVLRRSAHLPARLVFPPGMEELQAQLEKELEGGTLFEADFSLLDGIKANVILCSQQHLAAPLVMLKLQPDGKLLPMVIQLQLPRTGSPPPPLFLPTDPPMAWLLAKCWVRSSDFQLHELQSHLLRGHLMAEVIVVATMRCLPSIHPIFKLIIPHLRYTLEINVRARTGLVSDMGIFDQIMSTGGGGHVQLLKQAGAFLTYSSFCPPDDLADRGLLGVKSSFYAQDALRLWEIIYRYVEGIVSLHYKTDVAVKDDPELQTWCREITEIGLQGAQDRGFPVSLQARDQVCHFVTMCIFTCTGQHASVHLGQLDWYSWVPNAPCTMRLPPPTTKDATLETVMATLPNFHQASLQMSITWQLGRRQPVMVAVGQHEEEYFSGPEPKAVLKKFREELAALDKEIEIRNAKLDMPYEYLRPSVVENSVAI
In words: Human 15-LOX-1 screening UV assay. It counts as biochemical. The note with it: for h-15-LOX-1 inhibition (result in words): SAR comparison, Figure 3, up to 50 μM.

Series [1] deals with interleukin expression in RAW 264.7 cells. In words: Gene expression by RT-qPCR in LPS/IFNγ-stimulated RAW 264.7 cells. It counts as cell-based, murine. The following applies: RAW 264.7, 20 h with 10 μM linoleic acid, LPS/IFNγ last 4 h. The method, boiled down:
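Murine macrophages (passage 7–16) in DMEM-GlutaMAX with 10% heat-inactivated FBS, extra 2 mM GlutaMAX and penicillin/streptomycin at 37 °C, 5% CO2, seeded at 20,000 cells/cm2 one day before. Test compound 1–500 nM (final) with 10 μM linoleic acid for 20 h; 10 ng/ml LPS and IFNγ for the last 4 h. Cells were DPBS-washed and total RNA isolated for RT-qPCR. Results are fold change versus the LPS/IFNγ/linoleic acid control.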

In series [2] the test system is interleukin expression in precision-cut lung slices (PCLS). Briefly: Gene expression by RT-qPCR in LPS/IFNγ-stimulated precision-cut lung slices. The following applies: 20 h with 10 μM linoleic acid, LPS/IFNγ last 4 h. It counts as cell-based, mouse. In general terms: Real-time PCR tracks product formation cycle by cycle.
Series [3] has as its system precision-cut lung slices (PCLS). The following applies: LDH release, 1-500 nM with 10 μM linoleic acid for 20 h. (LDH in the medium is a marker of cell lysis.)
The next series relates to interleukin-12 (IL-12). The note with it: after stimulation with LPS; cited from earlier work.

As a reminder, the inhibition is the relative decrease from the control value, in per cent.

In the case of `O=Cc1c(Cl)[nH]c2cc(Cl)ccc12` [Compound 4], the “h-15-LOX-1 inhibition (result in words)” value at h-15-LOX-1 was “inactive”.
As to `O=Cc1c(C(=O)O)[nH]c2cc(Cl)ccc12` [Compound 7, 6-chloro-3-formyl-1H-indole-2-carboxylic acid], the “h-15-LOX-1 inhibition (result in words)” value on h-15-LOX-1 is “inactive”.
In the case of `CCOC(=O)c1[nH]c2cc(Cl)ccc2c1C(=O)C[C@@H](C)CCCC(C)C` [Compound 14d, (S)-ethyl 6-chloro-3-(3,7-dimethyloctanoyl)-1H-indole-2-carboxylate], in series [1], the IL-1β gene expression result is on record as “did not change”, the IL-6 gene expression entry is reported as “did not change” and the IL-12 gene expression result is “did not change”. Also, in series [2], the IL-1β gene expression entry is on record as “small but significant downregulation”, the IL-6 gene expression result was “small but significant downregulation”, the IL-10 gene expression result is given as “upregulated” and the IL-12 gene expression entry is “remained unchanged”. Further, in series [3], the “concentration not affecting PCLS viability” value is recorded as ≤ 500 nM.
Regarding `CCOC(=O)c1c(C=O)c2ccc(Cl)cc2n1C` [Compound 3, Ethyl 6-chloro-3-formyl-1-methyl-1H-indole-2-carboxylate], at h-15-LOX-1 (read-out: inhibition of the enzyme activity at 50 μM), the inhibition at 50 µM was < 50%.
`c1ccc2c(c1)SCc1c-2[nH]c2ccccc12` [PD-146176]: in the series with interleukin-12 (IL-12), the “effect on interleukin-12 (IL-12)” value was “downregulation of interleukin-12 (IL-12)”.
Turning to `CC(C)(C)OC(=O)c1cc2ccc(Cl)cc2[nH]1` [Compound 8, tert-butyl 6-chloro-1H-indole-2-carboxylate], the “h-15-LOX-1 inhibition (result in words)” value on h-15-LOX-1 was “inactive”.
For `O=Cc1c[nH]c2cc(Cl)ccc12` [Compound 5], on h-15-LOX-1, the “h-15-LOX-1 inhibition (result in words)” value is “inactive”.
